According to PMC2872922 (Journal of medicinal chemistry, 2010):

How the values were obtained:
[1] = target: K18 tau fragment bearing the P301L mutation (K18PL) (Homo sapiens, UniProt P10636, P618L); assay: Heparin-induced tau K18PL fibrillization assay monitored by thioflavine-T; type: biochemical
[2] = target: tau40-promoted MT-polymerization (tubulin) (Homo sapiens, UniProt P10636); assay: MT-assembly; type: biochemical; settings: 50 μM compound, 30 μM tubulin, 20 μM tau40
Method in brief: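 Wild-type full-length human tau40 (2N4R) was preincubated with test compound for 120 min at room temperature in RAB (100 mM MES pH 6.9, 1 mM […], 0.5 mM MgSO4). Bovine brain tubulin and GTP were then added. Final concentrations were 30 μM tubulin, 20 μM tau, 50 μM compound and 2 mM GTP, with a DMSO control. Polymerisation was followed at 37 °C by A340 every minute for 45 min.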

[3] = Brain and plasma levels 1 h after i.p. administration; type: in vivo; settings: female, B6C3F1, mouse, brain, ip, 5 mg/kg, Brain level, mice, 5 mg/kg i.p.
Method in brief: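 Two-month-old female B6C3F1 mice, three per compound, given test compound 5 mg/kg i.p. and sampled at 1 h. Brain hemispheres were homogenised in 10 mM ammonium acetate pH 5.7 (1:2 w/v), and plasma was collected on EDTA. Samples were acetonitrile-extracted and quantified by LC-MS/MS (MRM, positive ESI) against spiked brain/plasma standards (4–4000 ng/mL) using a 1/x-weighted linear fit and triplicate injections.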

[4] = Brain and plasma levels after oral administration; type: in vivo; settings: mice, oral gavage 5 mg/Kg
Method in brief: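 Female B6C3F1 mice, two months old, were dosed with test compound at 5 mg/kg by oral gavage. Brain homogenate (10 mM ammonium acetate pH 5.7, 1:2 w/v) and EDTA plasma were extracted with acetonitrile. Levels were measured by LC-MS/MS with MRM detection, quantified from matrix-matched standard curves (4–4000 ng/mL) by 1/x-weighted linear regression on the mean of triplicate injections.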

[5] = Phase 2 study, 321 patients with mild or moderate AD; cited from earlier work

tau40-promoted MT-polymerization (tubulin), sequence (P10636 1-441 isoform P10636-8): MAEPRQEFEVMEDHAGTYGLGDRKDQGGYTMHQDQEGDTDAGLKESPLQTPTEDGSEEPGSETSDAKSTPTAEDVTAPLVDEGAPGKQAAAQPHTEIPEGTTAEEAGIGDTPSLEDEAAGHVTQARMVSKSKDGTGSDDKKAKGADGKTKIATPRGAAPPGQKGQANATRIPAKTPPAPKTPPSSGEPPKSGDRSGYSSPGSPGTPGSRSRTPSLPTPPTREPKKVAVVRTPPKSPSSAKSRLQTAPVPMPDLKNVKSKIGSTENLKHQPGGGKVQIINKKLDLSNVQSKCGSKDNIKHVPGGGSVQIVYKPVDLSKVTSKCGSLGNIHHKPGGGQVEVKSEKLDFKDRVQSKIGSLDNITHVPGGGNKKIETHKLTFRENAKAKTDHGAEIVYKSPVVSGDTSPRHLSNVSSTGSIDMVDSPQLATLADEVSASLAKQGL
K18 tau fragment bearing the P301L mutation (K18PL), sequence (P10636 561-689 P618L): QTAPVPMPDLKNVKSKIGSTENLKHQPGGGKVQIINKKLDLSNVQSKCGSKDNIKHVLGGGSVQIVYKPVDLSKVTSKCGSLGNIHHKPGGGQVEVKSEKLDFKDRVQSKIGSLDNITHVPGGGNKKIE

IC50 [1]	SMILES	further results
3.1 ± 0.6 µM	CC(C)NC(=O)c1nn(-c2ccc(Br)cc2)c(=O)c2c(N)scc12 [Compound 19, 5-Amino-3-(4-bromophenyl)-N-isopropyl-4-oxo-3,4-dihydrothieno[3,4-d]pyridazine-1-carboxamide]	–
6.9 ± 3.4 µM	CCNC(=O)c1nn(-c2ccc(Cl)cc2)c(=O)c2c(N)scc12 [Compound 14, 5-Amino-3-(4-chlorophenyl)-N-ethyl-4-oxo-3,4-dihydrothieno[3,4-d]pyridazine-1-carboxamide]	concentration at 1 h [3]: > 800 ng/g
8.1 ± 5.7 µM	Nc1scc2c(C(=O)NC3CC3)nn(-c3ccc(Cl)cc3)c(=O)c12 [Compound 16, 5-Amino-3-(4-chlorophenyl)-N-cyclopropyl-4-oxo-3,4-dihydrothieno[3,4-d]pyridazine-1-carboxamide]	concentration at 1 h [3]: > 800 ng/g; Brain concentration after oral administration [4]: significant concentrations
20.5 ± 13.6 µM	CN(C)C(=O)c1nn(-c2ccc(Cl)cc2)c(=O)c2c(N)scc12 [Compound 17, 5-Amino-3-(4-chlorophenyl)-N,N-dimethyl-4-oxo-3,4-dihydrothieno[3,4-d]pyridazine-1-carboxamide]	–
5.9 ± 4.7 µM	CC(C)NC(=O)c1nn(-c2ccc(Cl)cc2)c(=O)c2c(N)scc12 [Compound 15, 5-Amino-3-(4-chlorophenyl)-N-isopropyl-4-oxo-3,4-dihydrothieno[3,4-d]pyridazine-1-carboxamide]	concentration at 1 h [3]: > 800 ng/g; Brain concentration after oral administration [4]: significant concentrations
21.7 ± 16 µM	CNC(=O)c1nn(-c2ccc(Cl)cc2)c(=O)c2c(N)scc12 [Compound 13, 5-Amino-3-(4-chlorophenyl)-N-methyl-4-oxo-3,4-dihydrothieno[3,4-d]pyridazine-1-carboxamide]	–
32 ± 4.1 µM	CCN(C)C(=O)c1nn(-c2ccc(Cl)cc2)c(=O)c2c(N)scc12 [Compound 18, 5-Amino-3-(4-chlorophenyl)-N-ethyl-N-methyl-4-oxo-3,4-dihydrothieno[3,4-d]pyridazine-1-carboxamide]	–

The next lines start with the compound.

SMILES	IC50 [1]	further results
Nc1scc2c(C(=O)O)nn(-c3ccc(Cl)cc3)c(=O)c12 [Compound 11, 5-Amino-3-(4-chlorophenyl)-4-oxo-3,4-dihydrothieno[3,4-d]pyridazine-1-carboxylic acid]	5.4 ± 2.3 µM	Interference with the normal MT-stabilizing function of tau [2]: did not appear to interfere
CN(C)c1ccc2nc3ccc(=[N+](C)C)cc-3sc2c1 [methylene blue]	–	Cognitive decline compared to placebo [5]: significant reduction in cognitive decline
CC(C)OC(=O)c1nn(-c2ccc(Cl)cc2)c(=O)c2c(N)scc12 [Compound 10, Isopropyl 5-amino-3-(4-chlorophenyl)-4-oxo-3,4-dihydrothieno[3,4-d]pyridazine-1-carboxylate]	1.6 ± 1.1 µM	Interference with the normal MT-stabilizing function of tau [2]: did not appear to interfere
CCOC(=O)c1nn(-c2ccc(Cl)cc2)c(=O)c2c(N)scc12 [Compound 8, Ethyl 5-amino-3-(4-chlorophenyl)-4-oxo-3,4-dihydrothieno[3,4-d]pyridazine-1-carboxylate]	3.8 ± 1.6 µM	Interference with the normal MT-stabilizing function of tau [2]: did not appear to interfere
